Measured values: ChEMBL document CHEMBL1151732, “Synthesis and anticancer activity comparison of phenylalkyl isoselenocyanates with corresponding naturally occurring and synthetic isothiocyanates” (J Med Chem, 2008)
pIC50: −log10 of the molar value. Calls of active or inactive are those of the source. No cut-off for these calls is given here.

Experiments:
UACC-903 [1] = assay: Cytotoxicity against human UACC-903 cells after 24 hrs by MTS assay; conditions: UACC-903, 24 h
UACC-903 [2] = assay: Cytotoxicity against human UACC-903 cells assessed as decrease in cell viability after 24 hrs by MTS assay relative to control; type: functional, cell-based; conditions: for pIC50: UACC-903, 24 h
Summary of the method: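 UACC 903 melanoma cells, 5×10^3 per well in DMEM with 10% FBS, were exposed after 24 h to DMSO or 5, 10 or 15 μM agent for 24 h. Viability was read by MTS tetrazolium reduction to formazan and expressed as percent of DMSO control, as the mean of three independent experiments with SEM.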

UACC-903 [3] = assay: Antitumor activity in human UACC-903 cells xenografted in Harlan Sprague-Dawley athymic nude mouse assessed as reduction in tumor size at 0.76 uM, ip administered three times per week; type: functional
Summary of the method: (§1)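 Female athymic nude mice aged 4–6 weeks received 5×10^6 UACC 903 cells s.c. in 0.2 ml DMEM/10% FBS above both rib cages. After six days they were randomized (5 mice/group, 2 tumors/mouse) and dosed i.p. with 0.76 μmoles (3 ppm selenium) Mon/Wed/Fri; controls received DMSO vehicle. Caliper tumor volume (mm³) and body weight were recorded thrice weekly.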

MDA-MB-231 = assay: Cytotoxicity against human MDA-MB-231 cells after 24 hrs by MTS assay; conditions: MDA-MB-231, 24 h
HT-1080 = assay: Cytotoxicity against human HT1080 cells after 24 hrs by MTS assay; conditions: HT-1080, 24 h
T98G = assay: Cytotoxicity against human T98G cells after 24 hrs by MTS assay
Caco-2 = assay: Cytotoxicity against human Caco-2 cells after 24 hrs by MTS assay; conditions: Caco-2, 24 h
UACC-903 [4] = assay: Induction of apoptosis in human UACC-903 cells assessed as increase in caspase 7 activity after 24 hrs relative to control; type: functional, cell-based
Summary of the method: (§2)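 Apoptosis was measured in UACC 903 cells seeded at 5×10^3 per well and treated 24 h with DMSO vehicle or increasing agent concentrations. Combined caspase-3/7 activity was read with the Apo-ONE homogeneous caspase-3/7 kit and reported as fold increase over vehicle-treated cells, averaged over three independent experiments with SEM.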

UACC-903 [5] = assay: Antiproliferative activity against human UACC-903 cells assessed as BrdU incorporation after 24 hrs by ELISA relative to control; type: functional, cell-based
Summary of the method: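 UACC 903 cells, 5×10^3 per well, treated 24 h with DMSO vehicle or increasing concentrations of test agents. Proliferating cells were measured by BrdU incorporation with a BrdU ELISA kit. Values are expressed as percent of DMSO-treated cells, as the mean of three independent experiments with SEM.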

PC-3 = assay: Cytotoxicity against human PC-3 cells after 24 hrs by MTS assay; conditions: PC-3, 24 h
UACC-903 [6] = assay: Induction of apoptosis in human UACC-903 cells assessed as increase in caspase 3 activity after 24 hrs relative to control; type: functional, cell-based
Summary of the method: as §2

UACC-903 [7] = assay: Antitumor activity in human UACC-903 cells xenografted in Harlan Sprague-Dawley athymic nude mouse assessed as reduction in tumor size at 2.5 uM, ip administered three times per week; type: functional; set-up: scale not given: the % may be the effect or the level left
Summary of the method: (§3)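 UACC 903 xenografts: 5×10^6 cells s.c. in 0.2 ml DMEM/10% FBS at both flanks of 4–6-week-old female athymic nude mice. From day six, mice were randomized (5/group, 2 tumors each) and given 2.5 μmoles i.p. three times weekly (Mon/Wed/Fri), with DMSO vehicle controls. Tumor size (calipers, mm³) and body weight were measured thrice weekly.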

Mus musculus [8] = assay: Toxicity in human UACC-903 cells xenografted in Harlan Sprague-Dawley athymic nude mouse assessed as effect on body weight at 2.5 uM, ip administered three times per week; type: organism-based; conditions: in vivo
Summary of the method: as §3

Mus musculus [9] = assay: Toxicity in human UACC-903 cells xenografted in Harlan Sprague-Dawley athymic nude mouse assessed as effect on body weight at 0.76 uM, ip administered three times per week; type: organism-based; conditions: in vivo
Summary of the method: as §1

`CC(=O)NC(CSC(=[Se])NCCCCc1ccccc1)C(=O)O` (stereo not drawn) showed a pIC50 (UACC-903 [1]) of 4.77 and a pIC50 (UACC-903 [2]) of 5.00.

`CC(=O)NC(CSC(=S)NCCCCc1ccccc1)C(=O)O` (stereo not drawn) was tested, and the pIC50 (UACC-903 [1]) was 4.62 and the pIC50 (UACC-903 [2]) was 4.62.

`S=C=NCc1ccccc1` [BENZYL ISOTHIOCYANATE] was tested, and the Activity (UACC-903 [3]) was “inactive”, the pIC50 (MDA-MB-231) was 4.38 and the pIC50 (UACC-903 [1]) was 4.82. The pIC50 (HT-1080) was < 4.30, the pIC50 (T98G) was < 4.00 and the Activity (UACC-903 [2]) was “Dose-dependent effect”. The pIC50 (Caco-2) was 4.82, the Activity (UACC-903 [4]) was “Dose-dependent effect” and the Activity (UACC-903 [5]) was “Dose-dependent effect”. The pIC50 (PC-3) was < 4.30, the Activity (UACC-903 [6]) was “Dose-dependent effect” and the Activity (UACC-903 [7]) was 40%. For the same compound, the Activity (Mus musculus [8]) was “Non-toxic”.

Work on `[Se]=C=NCc1ccccc1` [BENZYLISOSELENOCYANATE] yielded a pIC50 (MDA-MB-231) of 4.54, a pIC50 (UACC-903 [1]) of 4.80 and a pIC50 (HT-1080) of 4.89. For the same compound, the pIC50 (T98G) was 4.37, the Activity (UACC-903 [2]) was “Dose-dependent effect” and the Activity (Mus musculus [9]) was “Non-toxic”. The pIC50 (Caco-2) was 4.89, the Activity (UACC-903 [4]) was “Dose-dependent effect” and the Activity (UACC-903 [5]) was “Dose-dependent effect”. The pIC50 (PC-3) was 4.62 and the Activity (UACC-903 [6]) was “Dose-dependent effect”.

`[Se]=C=NCCc1ccccc1` [PHENETHYLISOSELENOCYANATE] was tested, and the Activity (UACC-903 [3]) was 30%, the pIC50 (MDA-MB-231) was 4.70 and the pIC50 (UACC-903 [1]) was 4.92. For the same compound, the pIC50 (HT-1080) was 4.92, the pIC50 (T98G) was 4.62 and the Activity (UACC-903 [2]) was “Dose-dependent effect”. For the same compound, the Activity (Mus musculus [9]) was “Non-toxic”, the pIC50 (Caco-2) was 4.96 and the Activity (UACC-903 [4]) was “Dose-dependent effect”. For the same compound, the Activity (UACC-903 [5]) was “Dose-dependent effect”, the pIC50 (PC-3) was 4.80 and the Activity (UACC-903 [6]) was “Dose-dependent effect”.

`S=C=NCCc1ccccc1` [PHENETHYLISOTHIOCYANATE] was tested, and the Activity (UACC-903 [3]) was “inactive”, the pIC50 (MDA-MB-231) was 4.42 and the pIC50 (UACC-903 [1]) was 4.92. For the same compound, the pIC50 (HT-1080) was 4.82, the pIC50 (T98G) was < 4.00 and the Activity (UACC-903 [2]) was “Dose-dependent effect”. For the same compound, the pIC50 (Caco-2) was 4.85, the Activity (UACC-903 [4]) was “Dose-dependent effect” and the Activity (UACC-903 [5]) was “Dose-dependent effect”. For the same compound, the pIC50 (PC-3) was 4.62, the Activity (UACC-903 [6]) was “Dose-dependent effect” and the Activity (UACC-903 [7]) was 40%. For the same compound, the Activity (Mus musculus [8]) was “Non-toxic”.

`[Se]=C=NCCCCc1ccccc1` [PHENYLBUTYL ISOSELENOCYANATE] gave an Activity (UACC-903 [3]) of 30%, a pIC50 (MDA-MB-231) of 4.68 and a pIC50 (UACC-903 [1]) of 5.00. For the same compound, the pIC50 (HT-1080) was 4.96, the pIC50 (T98G) was 4.57 and the Activity (UACC-903 [2]) was “Dose-dependent effect”. For the same compound, the Activity (Mus musculus [9]) was “Non-toxic”, the pIC50 (Caco-2) was 4.92 and the Activity (UACC-903 [4]) was “Dose-dependent effect”. For the same compound, the Activity (UACC-903 [5]) was “Dose-dependent effect”, the pIC50 (PC-3) was 4.72 and the Activity (UACC-903 [6]) was “Dose-dependent effect”.

In the case of `S=C=NCCCCc1ccccc1` [PHENYLBUTYL ISOTHIOCYANATE], the Activity (UACC-903 [3]) was “inactive”, the pIC50 (MDA-MB-231) was 4.57 and the pIC50 (UACC-903 [1]) was 4.80. The pIC50 (HT-1080) was 4.82, the pIC50 (T98G) was 4.46 and the Activity (UACC-903 [2]) was “Dose-dependent effect”. For the same compound, the pIC50 (Caco-2) was 4.57, the Activity (UACC-903 [4]) was “Dose-dependent effect” and the Activity (UACC-903 [5]) was “Dose-dependent effect”. For the same compound, the pIC50 (PC-3) was 4.62, the Activity (UACC-903 [6]) was “Dose-dependent effect” and the Activity (UACC-903 [7]) was 40%. The Activity (Mus musculus [8]) was “Non-toxic”.

For `[Se]=C=NCCCCCCc1ccccc1` [PHENYLHEXYL ISOSELENOCYANATE], the Activity (UACC-903 [3]) was 30%, the pIC50 (MDA-MB-231) was 4.66 and the pIC50 (UACC-903 [1]) was 5.00. For the same compound, the pIC50 (HT-1080) was 4.92, the pIC50 (T98G) was 4.64 and the Activity (UACC-903 [2]) was “Dose-dependent effect”. For the same compound, the Activity (Mus musculus [9]) was “Non-toxic”, the pIC50 (Caco-2) was 5.00 and the Activity (UACC-903 [4]) was “Dose-dependent effect”. The Activity (UACC-903 [5]) was “Dose-dependent effect”, the pIC50 (PC-3) was 4.85 and the Activity (UACC-903 [6]) was “Dose-dependent effect”.

`S=C=NCCCCCCc1ccccc1` [PHENYLHEXYL ISOTHIOCYANATE] was tested, and the Activity (UACC-903 [3]) was “inactive”, the pIC50 (MDA-MB-231) was 4.62 and the pIC50 (UACC-903 [1]) was 4.82. For the same compound, the pIC50 (HT-1080) was 4.54, the pIC50 (T98G) was 4.59 and the Activity (UACC-903 [2]) was “Dose-dependent effect”. For the same compound, the pIC50 (Caco-2) was 4.31, the Activity (UACC-903 [4]) was “Dose-dependent effect” and the Activity (UACC-903 [5]) was “Dose-dependent effect”. The pIC50 (PC-3) was 4.77, the Activity (UACC-903 [6]) was “Dose-dependent effect” and the Activity (UACC-903 [7]) was 40%. For the same compound, the Activity (Mus musculus [8]) was “Non-toxic”.
